In article PMC5708124 (Nature microbiology, 2017):

Legend:
[1] = tested on: Pf ABS parasites and GAMs; conditions: cited from earlier work
[2] = tested on: PfMDR1 mutant lines versus parental ABS parasites (Dd2-B2, FCB); assay: Drug susceptibility profiling of HHQ-resistant lines in ABS parasites; assay type: cell-based, Plasmodium falciparum
[3] = tested on: P. berghei ANKA MRA868 GAMs, Anopheles stephensi mosquitoes; assay: In vivo transmission-blocking effect; design: species or system P. berghei in CD-1 mice; conditions: mice given two doses 12 h apart: 100 mg/kg GNF compounds, 30 mg/kg DHA
[4] = tested on: NF54^Pfs16 late-stage GAMs; assay: Image-based late-stage gametocyte inhibition assay; assay type: cell-based, Plasmodium falciparum; conditions: in words
In short: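 Day-8 stage IV gametocytes were MACS-purified and set at 10% parasitemia and 0.1% Hct, with 0.4% DMSO final. They were incubated 72 h at 37°C in 5% O₂/5% CO₂/90% N₂, then stained overnight with MitoTracker Red CM-H₂XRos. Confocal imaging counted viable mature gametocytes per imaged area; 5 μM puromycin was the control. Screening used 2 μM in triplicate. Potency used serial dilutions up to 40 μM, three per log, on two independent occasions.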

[5] = tested on: Dd2 (multidrug-resistant) ABS parasites; assay: Imaging-based asexual blood stage high-throughput assay; assay type: cell-based, Plasmodium falciparum; conditions: read-out: ABS IC50; multidrug-resistant Dd2, 72 h
[6] = tested on: PfMDR1^selY290F late rings; assay: Hb endocytosis by Western blot; assay type: cell-based, Plasmodium falciparum; conditions: 5′ the IC50 for 5 h
In short: (§1)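 Sorbitol-synchronized parasites were exposed to test compound at 5x IC50 for 5 h, starting at the late ring stage. Lysates were blotted to nitrocellulose and probed overnight at 4°C with rabbit anti-human Hb (1:5,000) and anti-β-actin (1:2,000). Detection was by ECL. Hb band intensities were normalized to β-actin and compared with untreated controls. Repeated on 3–4 independent occasions.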

Dd2-B2 late rings = assay: Hb endocytosis by Western blot; assay type: cell-based, Plasmodium falciparum; conditions: 5′ the IC50 for 5 h, normalized to DMSO control
In short: as §1

Dd2-B2 parasites = assay: Heme fractionation assay; assay type: cell-based, Plasmodium falciparum
[7] = tested on: 3D7 (drug-sensitive) ABS parasites; assay: Imaging-based asexual blood stage high-throughput assay; assay type: cell-based, Plasmodium falciparum; conditions: read-out: ABS IC50; drug-sensitive 3D7, 72 h
In short: (§2)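 Sorbitol-synchronized parasites were seeded at 2% parasitemia and 0.3% Hct and exposed to test compound for 72 h at 37°C in 5% O₂/5% CO₂/90% N₂. Cells were then permeabilized with 0.01% Triton X-100, 0.001% saponin and 5 mM EDTA, and stained with 0.5 μg/mL DAPI for at least 6 h at room temperature in the dark. Confocal imaging used 405 nm excitation. Parasites were counted from spot size and intensity. Two independent cultures.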

[8] = tested on: cultured P. berghei liver-stage parasites; conditions: cited from earlier work
[9] = tested on: P. berghei ANKA MRA868 ABS parasites; assay: 4-day Peters test; assay type: in vivo, P. berghei in CD-1 mice; conditions: 4 doses, 96 h post infection
In short: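 Female CD-1 mice (5 weeks old, 22–25 g; four per group) were infected intraperitoneally with 1x10⁶ parasites. The test compound was given intraperitoneally at 2, 24, 48 and 72 h after infection, in 20% DMSO in water. Controls were solvent only and DHA at 30 mg/kg. Parasitemia was read by microscopy at 96 h. Groups were randomized and blinded. The 100 mg/kg groups were tested once.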

[10] = tested on: HEK293 human embryonic kidney cell line; assay: HEK293 cytotoxicity; assay type: cell-based; conditions: at 40 μM, 72 h
In short: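 Cells were grown in DMEM with 10% fetal calf serum and seeded at 2,000 cells/well, then left overnight at 37°C in 5% CO₂ to adhere. Test compound was added as a serial dilution with a maximum of 40 μM, at 0.4% DMSO final, for 72 h. Medium was then replaced with serum-free DMEM containing 44 μM resazurin for 4–6 h. Fluorescence was read at 530/595 nm. Two biological replicates.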

[11] = tested on: NITD609-R^Dd2 clone #2 (PfATP4 mutant line); assay: Imaging-based asexual blood stage high-throughput assay; assay type: cell-based, Plasmodium falciparum; conditions: read-out: ABS IC50, 72 h
In short: as §2

[12] = tested on: compound-exposed Pf GAMs in Anopheles stephensi mosquitoes; assay: Membrane-feeding assay with A. stephensi mosquitoes; assay type: in vivo, Plasmodium falciparum
In short: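 Day-12 gametocytes were treated 3 days at 1x or 3x their late-stage IC50, with compound refreshed daily, then held 4 days without compound. Controls were 0.25% DMSO and methylene blue at 3x. Stage V cultures (50% Hct, 0.01–0.16% parasitemia) were membrane-fed for 30 min to A. stephensi, kept at 26°C and 78% RH. Midguts were dissected on day 7–8, stained with mercurochrome and oocysts counted blind. Prevalence is the percentage of mosquitoes with at least one oocyst.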

male GAM exflagellation = assay: Male GAM exflagellation of GAM cultures used for membrane feeding; assay type: cell-based, Plasmodium falciparum; conditions: GAM cultures exposed at 3x late-stage IC50
[13] = tested on: PfMDR1^selY290F parasites; assay: Heme fractionation assay; assay type: cell-based, Plasmodium falciparum; conditions: PfMDR1^selY290F
In short: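 Early ring-stage, sorbitol-synchronized parasites were exposed to test compound at 0.1, 0.25, 0.5, 1 and 2x the ABS IC50. Heme species were fractionated and normalized to the number of cells analyzed, counted by flow cytometry of an aliquot. Significance was tested by two-tailed t-tests.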

[14] = tested on: NF54^Pfs16 early-stage GAMs; assay: Luciferase-based early-stage gametocyte inhibition assay; assay type: cell-based, Plasmodium falciparum; conditions: in words
In short: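 Gametocytes on day 1 of gametocytogenesis were set at 10% parasitemia and 0.5% Hct. They were kept in medium with 50 mM N-acetyl-D-glucosamine, refreshed daily. Compound was added at 0.4% DMSO final. Controls were DMSO (0% inhibition) and 5 μM puromycin (100% inhibition). After 72 h at 37°C in 5% O₂/5% CO₂/90% N₂, Steadylite was added, followed by 60 min lysis at room temperature and a luminescence read. Potency used serial dilutions up to 40 μM, three per log, on two independent occasions.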

[15] = all exposure levels up to 2′ IC50, 32 h

## CC(=O)N1CCN(c2ccc(CN(C(=O)/C=C/c3ccc(C(C)(C)C)cc3)[C@@H](Cc3ccccc3)C(=O)N3CCN(Cc4ccc(C#N)cc4)CC3)cc2)CC1 [ACT-451840]
[1]
  activity against Pf ABS parasites and GAMs: low nanomolar
[2]; PfMDR1^edF1072L
  fold decreased susceptibility versus Dd2-B2: 16 fold
[2]; PfMDR1^edS1075I
  fold decreased susceptibility versus Dd2-B2: 5.5 fold
[2]; PfMDR1^selY290F
  fold decreased susceptibility versus Dd2-B2: 45 fold

## CCOC(=O)C1=C(C)NC2=C(C(=O)CC(c3ccc(OC)c(OC)c3)C2)C1c1ccccc1Cl (centres unmarked) [GNF-Pf-5660]
[3]
  reduction in oocyst burden: 21%
  reduction in the number of infected mosquitoes: 25%
[4]
  late-stage gametocytocidal activity: potent
[5]
  IC50: < 25 nM
[6]
  Hb levels within parasites: unchanged
Dd2-B2 late rings
  reduction of Hb levels within parasites: 32%
Dd2-B2 parasites; 0.1′ the IC50 value
  fold decrease in Hz levels compared with untreated controls: 1.5 fold
Dd2-B2 parasites; 0.25′ to 2′ IC50
  fold reduction in Hz levels: 2.3 fold
Dd2-B2 parasites; [15]
  Hb concentration per parasite: unchanged
  free heme concentration per parasite: unchanged
[7]
  IC50: < 25 nM
[8]
  activity against liver-stage parasites: inactive
[9]; 70 mg/kg intraperitoneal
  reduction of parasitemia compared to vehicle-treated mice: 22%
[9]; 100 mg/kg intraperitoneal
  reduction of parasitemia compared to vehicle-treated mice: 65%
[10]
  inhibition of HEK293 cells: no inhibition
[11]
  IC50: < 25 nM
[12]; GAMs pre-treated at 3x late-stage IC50
  reduction in oocyst density per infected mosquito midgut: 95–99%
[12]; GAMs pre-treated at 3x late-stage IC50, 3 days, then 4 days without compound
  reduction in infection prevalence (percentage of infected mosquitoes): 97%
Male GAM exflagellation
  reduction in male GAM exflagellation rates: 98%
[13]
  fold higher exposure levels than in Dd2-B2 giving similar profile of reduced Hz and total heme iron: > 160 fold
[14]
  early-stage gametocytocidal activity: potent
[2]; GNF-Pf-5660-selected clone 2B6H1, PfMDR1 Y290F (AB 100%)
  fold increase in IC50 compared to parental Dd2-B2: 248 fold
